Where a SMILES comes first, the peptide text is derived from it. [ ]: non-standard residue; d: D form. The star is where a group is joined. Benzoyl(4-SO2NH2) = NS(=O)(=O)c1ccc(C(=O)*)cc1
Assays:
[1] = target: T1, hCAII (Homo sapiens, UniProt P00918); test: Esterase activity inhibition; format: biochemical; conditions: from IC50 values
In short: (§1)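 Commercial human CA isozyme at 0.2 μM was run with the inhibitor-peptide conjugate as blocker. The substrate was 50 μM 4-nitrophenyl acetate in Tris buffer (9 mM Tris-HCl, 81 mM NaCl, 10% v/v acetonitrile, 1% v/v DMSO). Nitrophenol formation was followed by absorbance at 400 nm. Each run was done at least in triplicate.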

[2] = target: T2, hCAI (Homo sapiens, UniProt P00915); test: Esterase activity inhibition; format: biochemical
In short: as §1

[3] = target: T1, hCAII; format: binding; conditions: fluorescence visualization of SDS gel, Fig. 3b and 3c
In short: (§2)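 Excess biotinylated conjugate was loaded onto streptavidin agarose in PBS for 2 h, then washed 3-4 times with PBS and 0.05% PBST. The resin was incubated overnight at 4 °C with hCAII and hCAI, added separately or as a mixture, then washed. It was boiled 10 min at 99 °C in SDS loading buffer with reducing agent and run on SDS-PAGE.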

[4] = target: T2, hCAI; format: binding
In short: as §2

[5] = test system: mixture of hCAIX, hCAXII, hCAVB and hCAII; test: Pull-down experiment with a mixture of CA isozymes, SDS-PAGE; format: binding, human; conditions: [CA] = 1.00 μM, Fig. 4

T2 sequence (P00915 whole entry): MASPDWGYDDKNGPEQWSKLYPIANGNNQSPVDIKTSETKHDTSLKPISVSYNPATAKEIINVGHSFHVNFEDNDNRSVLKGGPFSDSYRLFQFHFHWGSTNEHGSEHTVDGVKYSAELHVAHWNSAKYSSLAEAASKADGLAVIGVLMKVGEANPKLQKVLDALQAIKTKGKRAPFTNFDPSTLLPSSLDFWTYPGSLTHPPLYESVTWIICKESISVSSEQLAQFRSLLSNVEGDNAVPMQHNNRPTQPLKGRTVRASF

CC(C)C[C@@H](NC(=O)[C@H](NC(=O)[C@@H](CC(=O)O)NC(=O)[C@H](NC(=O)[C@@H](CC(=O)O)NC(=O)c1ccc(S(N)(=O)=O)cc1)C(C)C)C(C)C)C(N)=O [Compound 9, 4-CBS-dvdvl] ({Benzoyl(4-SO2NH2)}-[dD][dV][dD][dV][dL]-NH2)
increase of inhibitory activity against hCAII compared to 4-ABS [1]: 2.6 fold
increase of inhibitory activity against hCAI compared to 4-ABS ([2]; from IC50 values, esterase activity): 30 fold
specificity in terms of enzymatic inhibitory activity (IC50) ([2]; hCAI versus hCAII and hCAIX): good specificity for hCAI
pull-down with mixture of ZW700-hCAII and CY3-hCAI: binding to hCAII [3]: binds strongly
pull-down, enzymes tested separately: capturing ability for hCAI ([4]; [hCA] = 0.57 μM, Fig. 3a, compared with 1, 2 and 7): greatest capturing ability for hCAI
pull-down with mixture of ZW700-hCAII and CY3-hCAI: binding to hCAI ([4]; fluorescence visualization of SDS gel, Fig. 3b and 3c): binds strongly
pull-down with mixture of CA isozymes: isozyme captured [5]: selective capturing of hCAII

CC(C)C[C@@H](NC(=O)[C@@H](CC(=O)O)NC(=O)c1ccc(S(N)(=O)=O)cc1)C(=O)N[C@H](CC(=O)O)C(=O)N[C@H](CC(=O)O)C(=O)N[C@H](Cc1c[nH]c2ccccc12)C(N)=O [Compound 7, 4-CBS-dlddw] ({Benzoyl(4-SO2NH2)}-[dD][dL][dD][dD][dW]-NH2)
increase of inhibitory activity against hCAII compared to 4-ABS [1]: ca. 17 fold
pull-down with mixture of ZW700-hCAII and CY3-hCAI: binding to hCAII [3]: significantly increased binding selectively to hCAII
pull-down with mixture of CA isozymes: isozyme captured [5]: selective capturing of hCAII
